Measured values: ChEMBL document CHEMBL4715925, “Sulfamoylbenzamide-based Capsid Assembly Modulators for Selective Inhibition of Hepatitis B Viral Replication” (ACS Med Chem Lett, 2021)

Tests used:
Hepatitis B virus = assay: Antiviral activity against Hepatitis B genotype D virus infected in HepG2 2.2.15 cells assessed as inhibition of viral DNA incubated for 5 days by qPCR analysis; assay type: functional, cell-based; settings: HepG2 2.2.15, 120 h
How it was run: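 HepG2.2.15 cells were incubated with compound for 5 days. HBV DNA was then purified from the culture supernatant and quantified by real-time PCR.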

[1] = Cytotoxicity against human HepG2 2.2.15 cells assessed as reduction in cell viability incubated for 5 days by MTT assay; assay type: cell-based; settings: time 5 day
How it was run: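 HepG2.2.15 cells were incubated with compound, then cell viability was measured. Mean ± SD of three independent experiments.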

[2] = Selectivity index, ratio of CC50 for human […] cells to EC50 for Hepatitis B virus; assay type: toxicity; settings: read-out: Ratio CC50/EC50
Cytochrome P450 1A2 = target: T1, Cytochrome P450 1A2 (Homo sapiens, UniProt P05177); assay: Inhibition of human liver microsome CYP1A2 using phenacetin as substrate incubated for 20 mins by LC-MS/MS with HPLC analysis; assay type: ADME, microsomes
T1 sequence (P05177 whole entry): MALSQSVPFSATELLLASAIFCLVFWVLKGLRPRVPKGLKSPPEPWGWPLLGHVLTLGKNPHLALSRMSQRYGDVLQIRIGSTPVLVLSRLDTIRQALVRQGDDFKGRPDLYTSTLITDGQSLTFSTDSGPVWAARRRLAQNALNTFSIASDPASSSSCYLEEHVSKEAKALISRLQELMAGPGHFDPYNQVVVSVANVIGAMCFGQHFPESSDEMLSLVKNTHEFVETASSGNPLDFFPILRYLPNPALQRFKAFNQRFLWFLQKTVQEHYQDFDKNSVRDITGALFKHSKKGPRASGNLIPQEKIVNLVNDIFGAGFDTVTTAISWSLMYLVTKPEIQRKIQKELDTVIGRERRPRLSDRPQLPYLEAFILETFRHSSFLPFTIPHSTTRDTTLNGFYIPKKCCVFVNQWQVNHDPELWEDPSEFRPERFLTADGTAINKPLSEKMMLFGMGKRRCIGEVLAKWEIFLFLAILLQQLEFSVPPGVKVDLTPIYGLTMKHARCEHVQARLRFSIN
How it was run: (§1)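 Cocktail-substrate assay in human liver microsomes; IC50 reported for CYP1A2, 2C9, 2C19, 2D6 and 3A4. n = 3, mean ± SD.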

Cytochrome P450 2C9 = Cytochrome P450 2C9 (Homo sapiens, UniProt P11712); assay: Inhibition of human liver microsome CYP2C9 using tolbutamide as substrate incubated for 20 mins by LC-MS/MS with HPLC analysis; assay type: ADME, microsomes; how it was run: as §1
Cytochrome P450 2C19 = Cytochrome P450 2C19 (Homo sapiens, UniProt P33261); assay: Inhibition of human liver microsome CYP2C19 using S-mephenytoin as substrate incubated for 20 mins by LC-MS/MS with HPLC analysis; assay type: ADME, microsomes; how it was run: as §1
Cytochrome P450 2D6 = Cytochrome P450 2D6 (Homo sapiens, UniProt P10635); assay: Inhibition of human liver microsome CYP2D6 using dextromethorphan as substrate incubated for 20 mins by LC-MS/MS with HPLC analysis; assay type: ADME, microsomes; how it was run: as §1
Cytochrome P450 3A4 = Cytochrome P450 3A4 (Homo sapiens, UniProt P08684); assay: Inhibition of human liver microsome CYP3A4 using […] as substrate incubated for 20 mins by LC-MS/MS with HPLC analysis; assay type: ADME, microsomes; how it was run: as §1
[3] = target: Voltage-gated inwardly rectifying potassium channel KCNH2 (Homo sapiens, UniProt Q12809); assay: Inhibition of human ERG by fluorescence polarization assay
[4] = Metabolic stability in rat liver microsomes assessed as compound remaining at 1 uM incubated for 30 mins by LC-MS/MS analysis; assay type: ADME, Microsome; settings: read-out: Stabilty
How it was run: (§2)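 Phase-I stability in rat or human liver microsomes, given as % remaining after 30 min, with half-life also derived. n = 3, mean ± SD.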

[5] = Metabolic stability in human liver microsomes assessed as compound remaining at 1 uM incubated for 30 mins by LC-MS/MS analysis; assay type: ADME, Microsome; settings: read-out: Stabilty; how it was run: as §2
[6] = Metabolic stability in rat liver microsomes assessed as half life at 1 uM incubated for 30 mins by LC-MS/MS analysis; assay type: ADME, Microsome; how it was run: as §2
[7] = Metabolic stability in human liver microsomes assessed as half life at 1 uM incubated for 30 mins by LC-MS/MS analysis; assay type: ADME, Microsome; how it was run: as §2
[8] = Stability in rat plasma assessed as compound remaining at 5 uM incubated for 4 hrs by LC-MS/MS analysis; assay type: ADME, cell-free; settings: read-out: Stabilty
How it was run: (§3)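 Incubated in rat or human plasma at 37 °C for 4 h; result is % compound remaining. n = 3, mean ± SD.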

[9] = Stability in human plasma assessed as compound remaining at 5 uM incubated for 4 hrs by LC-MS/MS analysis; assay type: ADME, cell-free; settings: read-out: Stabilty; how it was run: as §3
[10] = Protein binding in rat plasma at 5 uM incubated for 4 hrs by LC-MS/MS analysis; assay type: ADME, cell-free; settings: read-out: PPB (converted)
[11] = Protein binding in human plasma at 5 uM incubated for 4 hrs by LC-MS/MS analysis; assay type: ADME, cell-free; settings: read-out: PPB (converted)
[12] = Half life in Sprague-Dawley rat at 5 mg/kg, iv by LC-MS/MS analysis; assay type: ADME, organism-based; settings: in vivo
How it was run: (§4)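 Male SD rats, 5 mg/kg given i.v. or p.o.; plasma concentration–time courses followed. Parameters: Tmax, Cmax, terminal T1/2, AUClast, AUC to infinity, total plasma clearance, Vss, oral bioavailability (Ft). Values are mean ± SD of at least three independent experiments.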

[13] = AUClast in Sprague-Dawley rat at 5 mg/kg, iv by LC-MS/MS analysis; assay type: ADME, organism-based; set-up: route intravenous, time 0 - last, dose 5 mg/kg; settings: in vivo; how it was run: as §4
[14] = AUC (0 to infinity) in Sprague-Dawley rat at 5 mg/kg, iv by LC-MS/MS analysis; assay type: ADME, organism-based; set-up: time infinity, route intravenous, dose 5 mg/kg; settings: in vivo; how it was run: as §4
[15] = Clearance in Sprague-Dawley rat at 5 mg/kg, iv by LC-MS/MS analysis; assay type: ADME, organism-based; settings: in vivo; how it was run: as §4
[16] = Volume of distribution at steady state in Sprague-Dawley rat at 5 mg/kg, iv by LC-MS/MS analysis; assay type: ADME, organism-based; settings: in vivo, read-out: Vdss; how it was run: as §4
[17] = Tmax in Sprague-Dawley rat at 5 mg/kg, po by LC-MS/MS analysis; assay type: ADME, organism-based; settings: in vivo; how it was run: as §4
[18] = Cmax in Sprague-Dawley rat at 5 mg/kg, po by LC-MS/MS analysis; assay type: ADME, organism-based; set-up: route oral, dose 5 mg/kg; settings: in vivo; how it was run: as §4
[19] = Half life in Sprague-Dawley rat at 5 mg/kg, po by LC-MS/MS analysis; assay type: ADME, organism-based; settings: in vivo; how it was run: as §4
[20] = AUClast in Sprague-Dawley rat at 5 mg/kg, po by LC-MS/MS analysis; assay type: ADME, organism-based; set-up: time 0 - last, route oral, dose 5 mg/kg; settings: in vivo; how it was run: as §4
[21] = AUC (0 to infinity) in Sprague-Dawley rat at 5 mg/kg, po by LC-MS/MS analysis; assay type: ADME, organism-based; set-up: time infinity, route oral, dose 5 mg/kg; settings: in vivo; how it was run: as §4
[22] = Oral bioavailability in Sprague-Dawley rat at 5 mg/kg by LC-MS/MS analysis; assay type: ADME, organism-based; settings: in vivo; how it was run: as §4

Cytochrome P450 3A4, sequence (P08684 whole entry): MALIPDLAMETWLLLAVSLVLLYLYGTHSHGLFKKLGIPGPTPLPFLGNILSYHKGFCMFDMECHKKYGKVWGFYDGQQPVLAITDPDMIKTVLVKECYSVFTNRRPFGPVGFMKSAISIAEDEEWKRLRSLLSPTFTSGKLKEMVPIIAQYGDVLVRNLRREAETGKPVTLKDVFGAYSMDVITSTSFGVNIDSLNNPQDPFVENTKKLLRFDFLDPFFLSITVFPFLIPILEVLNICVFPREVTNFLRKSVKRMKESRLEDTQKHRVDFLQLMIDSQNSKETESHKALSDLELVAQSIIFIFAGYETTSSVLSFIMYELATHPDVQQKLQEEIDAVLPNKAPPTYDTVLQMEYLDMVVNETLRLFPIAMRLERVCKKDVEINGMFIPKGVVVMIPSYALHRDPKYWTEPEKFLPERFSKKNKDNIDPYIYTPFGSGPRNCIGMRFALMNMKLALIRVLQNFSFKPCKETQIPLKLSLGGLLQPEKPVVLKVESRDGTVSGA
Voltage-gated inwardly rectifying potassium channel KCNH2, sequence (Q12809 whole entry): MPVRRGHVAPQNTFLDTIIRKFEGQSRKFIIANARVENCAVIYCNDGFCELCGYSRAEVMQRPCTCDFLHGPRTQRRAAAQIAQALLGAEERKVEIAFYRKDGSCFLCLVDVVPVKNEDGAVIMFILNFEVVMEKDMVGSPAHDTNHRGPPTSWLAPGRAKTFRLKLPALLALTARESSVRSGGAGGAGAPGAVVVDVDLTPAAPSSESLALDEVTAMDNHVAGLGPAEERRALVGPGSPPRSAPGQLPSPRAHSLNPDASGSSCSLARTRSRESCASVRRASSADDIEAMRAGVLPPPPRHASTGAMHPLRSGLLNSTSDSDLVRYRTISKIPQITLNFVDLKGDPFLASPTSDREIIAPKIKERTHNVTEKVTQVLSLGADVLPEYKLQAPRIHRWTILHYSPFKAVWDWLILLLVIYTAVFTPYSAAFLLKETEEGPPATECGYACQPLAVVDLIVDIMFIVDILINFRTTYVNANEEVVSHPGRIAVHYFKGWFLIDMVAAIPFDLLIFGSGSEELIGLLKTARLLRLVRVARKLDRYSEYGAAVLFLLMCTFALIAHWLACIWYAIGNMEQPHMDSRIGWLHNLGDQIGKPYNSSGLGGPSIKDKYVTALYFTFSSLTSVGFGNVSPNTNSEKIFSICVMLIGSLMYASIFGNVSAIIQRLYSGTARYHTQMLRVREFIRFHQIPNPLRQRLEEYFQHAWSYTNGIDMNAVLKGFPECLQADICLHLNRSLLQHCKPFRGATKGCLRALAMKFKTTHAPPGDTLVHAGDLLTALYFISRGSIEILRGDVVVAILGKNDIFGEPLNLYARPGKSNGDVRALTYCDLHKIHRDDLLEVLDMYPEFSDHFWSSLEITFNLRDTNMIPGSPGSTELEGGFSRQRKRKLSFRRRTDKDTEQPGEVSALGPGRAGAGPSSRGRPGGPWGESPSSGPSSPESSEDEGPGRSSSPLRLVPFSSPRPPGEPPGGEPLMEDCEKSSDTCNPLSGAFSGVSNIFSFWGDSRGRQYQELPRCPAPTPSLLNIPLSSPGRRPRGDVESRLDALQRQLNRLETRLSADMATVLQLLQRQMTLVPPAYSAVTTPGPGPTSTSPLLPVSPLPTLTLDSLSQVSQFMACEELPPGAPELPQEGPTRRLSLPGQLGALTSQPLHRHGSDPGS
Cytochrome P450 2C19, sequence (P33261 whole entry): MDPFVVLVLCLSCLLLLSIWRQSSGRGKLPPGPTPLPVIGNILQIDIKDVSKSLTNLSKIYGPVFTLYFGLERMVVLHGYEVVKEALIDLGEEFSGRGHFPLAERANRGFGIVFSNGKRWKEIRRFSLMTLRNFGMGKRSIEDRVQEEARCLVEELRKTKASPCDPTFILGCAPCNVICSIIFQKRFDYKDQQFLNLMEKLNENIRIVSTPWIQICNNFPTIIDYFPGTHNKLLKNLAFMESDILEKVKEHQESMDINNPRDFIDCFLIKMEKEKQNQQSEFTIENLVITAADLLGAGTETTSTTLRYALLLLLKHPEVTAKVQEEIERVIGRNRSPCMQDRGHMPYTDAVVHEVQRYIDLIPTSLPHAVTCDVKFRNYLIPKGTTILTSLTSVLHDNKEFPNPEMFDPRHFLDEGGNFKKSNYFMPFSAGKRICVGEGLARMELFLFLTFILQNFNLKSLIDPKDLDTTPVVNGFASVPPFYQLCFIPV
Cytochrome P450 2D6, sequence (P10635 whole entry): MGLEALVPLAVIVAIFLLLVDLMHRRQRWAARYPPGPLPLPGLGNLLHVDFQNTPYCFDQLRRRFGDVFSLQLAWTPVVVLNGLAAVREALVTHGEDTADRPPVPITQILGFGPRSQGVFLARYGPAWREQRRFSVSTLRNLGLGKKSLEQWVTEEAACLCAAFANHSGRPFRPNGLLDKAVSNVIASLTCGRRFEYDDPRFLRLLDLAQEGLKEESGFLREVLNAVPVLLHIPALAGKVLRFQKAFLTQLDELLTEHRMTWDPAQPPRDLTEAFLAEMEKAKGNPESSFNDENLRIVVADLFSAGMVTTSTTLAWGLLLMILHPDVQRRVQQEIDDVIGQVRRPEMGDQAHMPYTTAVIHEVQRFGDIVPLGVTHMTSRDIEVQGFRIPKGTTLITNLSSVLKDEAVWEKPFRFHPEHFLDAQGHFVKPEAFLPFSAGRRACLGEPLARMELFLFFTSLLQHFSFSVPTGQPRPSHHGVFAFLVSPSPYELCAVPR
Cytochrome P450 2C9, sequence (P11712 whole entry): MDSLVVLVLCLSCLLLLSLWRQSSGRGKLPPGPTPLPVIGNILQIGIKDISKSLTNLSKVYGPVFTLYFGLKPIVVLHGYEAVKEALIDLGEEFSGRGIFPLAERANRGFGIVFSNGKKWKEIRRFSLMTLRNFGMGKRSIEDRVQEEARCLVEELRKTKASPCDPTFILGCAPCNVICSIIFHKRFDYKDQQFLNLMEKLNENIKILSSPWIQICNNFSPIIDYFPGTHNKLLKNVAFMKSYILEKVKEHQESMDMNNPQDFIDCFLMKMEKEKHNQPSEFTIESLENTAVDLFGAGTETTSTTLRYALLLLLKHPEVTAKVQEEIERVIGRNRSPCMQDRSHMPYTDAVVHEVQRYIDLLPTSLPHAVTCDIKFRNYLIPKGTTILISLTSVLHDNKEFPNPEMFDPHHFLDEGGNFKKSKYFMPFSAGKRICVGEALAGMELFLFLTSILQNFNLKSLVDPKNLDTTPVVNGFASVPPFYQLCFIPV

SMILES: Nc1cc(F)c(S(=O)(=O)N2CCC(O)CC2)cc1C(=O)Nc1ccc(C(F)(F)F)c(Cl)c1
- EC50 (Hepatitis B virus): > 3.3 µM
- CC50 at 120 h [1]: 8.7 µM

SMILES: Nc1cc(F)c(S(=O)(=O)N2CCC(O)CC2)cc1C(=O)Nc1ccc(F)c(Cl)c1
- EC50 (Hepatitis B virus): 0.83 µM
- CC50 at 120 h [1]: 18.5 µM
- selectivity ratio [2]: 22.3

SMILES: Nc1cc(F)c(S(=O)(=O)N2CCC(O)CC2)cc1C(=O)Nc1cc(F)c(F)c(F)c1
- EC50 (Hepatitis B virus): 0.27 µM
- CC50 at 120 h [1]: 19.7 µM
- selectivity ratio [2]: 73

SMILES: O=C(Nc1cc(F)c(F)c(F)c1)c1ccc(F)c(S(=O)(=O)N2CCC(O)CC2)c1
- EC50 (Hepatitis B virus): 1.04 µM
- CC50 at 120 h [1]: 8.6 µM
- selectivity ratio [2]: 8.3

SMILES: Nc1cc(F)c(S(=O)(=O)N2CCC(O)CC2)cc1C(=O)Nc1ccc(F)c(C(F)F)c1
- EC50 (Hepatitis B virus): 0.29 µM
- CC50 at 120 h [1]: 47.5 µM
- selectivity ratio [2]: 164
- IC50 (Cytochrome P450 1A2): 45.5 µM
- IC50 (Cytochrome P450 2C9): 25.2 µM
- IC50 (Cytochrome P450 2C19): 19 µM
- IC50 (Cytochrome P450 2D6): 26.7 µM
- IC50 (Cytochrome P450 3A4): 20.8 µM
- IC50 [3]: > 10 µM
- remaining at 0.5 h, 1 µM [4]: 54.1%
- remaining at 0.5 h, 1 µM [5]: 40.5%
- half-life at 1 µM [6]: 0.488 h
- half-life at 1 µM [7]: 0.51 h
- remaining at 4 h, 5 µM [8]: 99.6%
- remaining at 4 h, 5 µM [9]: 100%
- fraction unbound at 4 h, 5 µM [10]: 0.108
- fraction unbound at 4 h, 5 µM [11]: 0.029
- half-life [12]: 2.55 h
- AUC(0-t) [13]: 2310 ng·h/mL
- AUC(0-inf) [14]: 2330 ng·h/mL
- clearance [15]: 36 mL/min/kg
- Vd [16]: 3.59 L/kg
- Tmax [17]: 1.33 h
- Cmax [18]: 280 ng/mL
- half-life [19]: 5.16 h
- AUC(0-t) [20]: 1150 ng·h/mL
- AUC(0-inf) [21]: 1230 ng·h/mL
- bioavailability [22]: 49.9%

SMILES: Nc1cc(F)c(S(=O)(=O)N2CCC(O)CC2)cc1C(=O)Nc1ccc(Cl)c(C(F)F)c1
- EC50 (Hepatitis B virus): > 3.3 µM
- CC50 at 120 h [1]: 30.1 µM

SMILES: Nc1cc(F)c(S(=O)(=O)N2CCC(O)CC2)cc1C(=O)Nc1cccc(F)c1
- EC50 (Hepatitis B virus): 0.83 µM
- CC50 at 120 h [1]: 29.3 µM
- selectivity ratio [2]: 35.3

SMILES: Nc1cc(F)c(S(=O)(=O)N2CCC(O)CC2)cc1C(=O)Nc1ccc(Cl)c(F)c1
- EC50 (Hepatitis B virus): 2.18 µM
- CC50 at 120 h [1]: 20.3 µM
- selectivity ratio [2]: 9.3
